Test [1] in a line: It is the ratio, measured as saluretic activity in the dog as concentration of Na+ in urinary excretion (dose 1.56 mg/Kg, po) to that of K. It is filed as functional, Urine. In outline:
(§1)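 Trained male beagles, fasted 24 h with tap water ad libitum. Bladder emptied by catheter, then 20 mL/kg tap water by stomach tube, with 4 mL/kg water at each hourly catheterization up to 8 h. The first 2 h of urine served as control. Oral dosing came after the second catheterization, and 1–6 h urine was pooled. Na⁺ and K⁺ were measured by flame photometry, Cl⁻ argentometrically, in mequiv/kg.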

The subject of test [2] is Canis familiaris. The experiment in a line: sodium excretion collected at 1-6 hr time after oral administration in dog (four animals per dose) dosed at 3.12 mg/kg. Format: functional, Canis lupus familiaris. In outline: (§2)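 Trained male beagles, four per dose, fasted 24 h with tap water ad libitum. After bladder emptying, given 20 mL/kg tap water by stomach tube, then 4 mL/kg at each hourly catheterization; 2 h control collection, then oral dosing. Urine volume and Na⁺ (flame photometry) reported for 1–6, 7–24 and 1–24 h post-dose periods.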

Test [3] relates to Canis familiaris. The experiment in a line: sodium excretion collected at 1-24 hr time after oral administration in dog (four animals per dose) dosed at 3.12 mg/kg. Format: functional, Canis lupus familiaris. The gist of the method:
as §2

Test [4] has as its system Canis familiaris. Kind of test: urinary excretion collected at 7-24 hr time after oral administration in dog (four animals per dose) dosed at 0.05 mg/kg. Format: functional, Canis lupus familiaris, Urine.
The test system of test [5] is Canis familiaris. The experiment in a line: Saluretic activity in the dog measured as concentration of Cl - in urinary excretion (2 animals/dose) at (dose 0.025 mg/Kg, perorally). It is filed as functional, Canis lupus familiaris, Urine. The gist of the method: (§3)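 Male beagles trained to the procedures, food withdrawn 24 h before, tap water ad libitum. Bladder emptied by catheter, then 20 mL/kg tap water by stomach tube, plus 4 mL/kg orally at each hourly catheterization up to 8 h. The first 2 h of urine served as control. Compound given orally after the second catheterization. Urine from 1–6 h post-dose pooled; Na⁺ and K⁺ by flame photometry, Cl⁻ argentometrically, in mequiv/kg.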

In test [6] the test system is Canis familiaris. Kind of test: urinary excretion collected at 1-24 hr time after oral administration in dog (four animals per dose) dosed at 0.39 mg/kg.
For test [7], the system named is Canis familiaris. The experiment in a line: sodium excretion collected at 1-24 hr time after oral administration in dog (four animals per dose) dosed at 0.05 mg/kg. It is filed as functional, Canis lupus familiaris. In outline: as §2
Test [8] deals with Canis familiaris. Kind of test: urinary excretion collected at 7-24 hr time after oral administration in dog (four animals per dose) dosed at 3.12 mg/kg. Format: functional, Canis lupus familiaris, Urine.
Test [9] deals with Canis familiaris. Kind of test: Saluretic activity in the dog measured as concentration of Na+ in urinary excretion (2 animals/dose) at (dose 0.4 mg/Kg, perorally). It is filed as functional, Canis lupus familiaris, Urine. The gist of the method: (§4)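 Male beagles trained to rest on a table and to accept stomach tube and catheter. Food withdrawn 24 h before, tap water ad libitum. Bladder emptied by catheter, then 20 mL/kg tap water by stomach tube. Catheterized hourly up to 8 h with 4 mL/kg water orally each time; first 2 h urine served as control. Oral dosing after second catheterization. Pooled 1–6 h urine; Na⁺/K⁺ by flame photometry, Cl⁻ argentometrically.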

The nature of test [10]: It is the ratio, measured as saluretic activity in the dog as concentration of Cl- in urinary excretion (dose 0.4 mg/Kg, po) to that of (Na+)+(K+). It is filed as functional, Urine. In outline:
as §1

Test [11] has as its system Canis familiaris. The experiment in a line: Saluretic activity in the dog measured as concentration of K+ in urinary excretion (2 animals/dose) at (dose 0.025 mg/Kg, perorally). Format: functional, Canis lupus familiaris, Urine. The gist of the method:
as §3

In test [12] the test system is Canis familiaris. The experiment in a line: Diuretic activity in the dog (2 animals/dose) at (dose 0.025 mg/Kg), when administered perorally. Format: functional, Canis lupus familiaris, Urine. The gist of the method: as §1
Test [13] relates to Canis familiaris. The experiment in a line: urinary excretion collected at 1-6 hr time after oral administration in dog (four animals per dose) dosed at 3.12 mg/kg. It is filed as functional, Canis lupus familiaris, Urine.
A short description of test [14]: It is the ratio, measured as saluretic activity in the dog as concentration of Cl- in urinary excretion (dose 1.56 mg/Kg, po) to that of (Na+)+(K+). Format: functional, Urine. The gist of the method:
as §1

In test [15] the test system is Canis familiaris. The experiment in a line: sodium excretion collected at 1-24 hr time after oral administration in dog (four animals per dose) dosed at 0.39 mg/kg. It is filed as functional, Canis lupus familiaris. The gist of the method: as §2
The subject of test [16] is Canis familiaris. The experiment in a line: Saluretic activity in the dog measured as concentration of Na+ in urinary excretion (2 animals/dose) at (dose 0.025 mg/Kg, perorally). It is filed as functional, Canis lupus familiaris, Urine. In outline: as §4
For test [17], the system named is Canis familiaris. The experiment in a line: Urinary excretion collected at 1-24 hr time after oral administration in dog (four animals per dose) at dose 0.39 mg/kg. Format: functional, Canis lupus familiaris, Urine. In outline:
as §2

Test [18] is filed under the species Rattus norvegicus. The experiment in a line: Effect on (GFR) glomerular filtration rate in rats in comparison to furosemide activity.
Test [19] deals with Canis familiaris. The experiment in a line: sodium excretion collected at 7-24 hr time after oral administration in dog (four animals per dose) at dose 1.56 mg/kg. Format: functional, Canis lupus familiaris. In outline:
as §2

In test [20] the test system is Canis familiaris. The experiment in a line: Urinary excretion collected at 7-24 hr time after oral administration in dog (four animals per dose) at dose 0.39 mg/kg. Format: functional, Canis lupus familiaris, Urine. The gist of the method:
as §2

For test [21], the system named is Canis familiaris. The experiment in a line: Urinary excretion collected at 7-24 hr time after oral administration in dog (four animals per dose) at dose 1.56 mg/kg. It is filed as functional, Canis lupus familiaris, Urine. In outline:
as §2

Test [22] has as its system Canis familiaris. The experiment in a line: Urinary excretion collected at 1-24 hr time after oral administration in dog (four animals per dose) at dose 6.25 mg/kg. It is filed as functional, Canis lupus familiaris, Urine. In outline: as §2
Test [23] is described as follows: It is the ratio, measured as saluretic activity in the dog as concentration of Cl- in urinary excretion (dose 1.56 mg/Kg, perorally) to that of (Na+)+K+). Format: functional, Urine. In outline: as §1
The nature of test [24]: It is the ratio, measured as saluretic activity in the dog as concentration of Cl- in urinary excretion (dose 12.5 mg/kg, p.o.) to that of (Na+)+(K+). Format: functional, Urine. The conditions noted are these: route oral. The gist of the method:
as §1

Test [25] concerns Canis familiaris. Kind of test: Urinary excretion collected at 1-6 hr time after oral administration in dog (four animals per dose) at dose 6.25 mg/kg. It is filed as functional, Canis lupus familiaris, Urine. In outline:
as §2

Test [26] deals with Canis familiaris. The experiment in a line: sodium excretion collected at 7-24 hr time after oral administration in dog (four animals per dose) at dose 6.25 mg/kg. It is filed as functional, Canis lupus familiaris. The gist of the method:
as §2

Test [27] relates to Canis familiaris. The experiment in a line: Saluretic activity in the dog measured as concentration of Na+ in urinary excretion (2 animals/dose) at a dose of 0.1 mg/Kg, perorally. It is filed as functional, Canis lupus familiaris, Urine. In outline: as §4
Test [28] has as its system Canis familiaris. Kind of test: sodium excretion collected at 1-6 hr time after oral administration in dog (four animals per dose) at dose 6.25 mg/kg. It is filed as functional, Canis lupus familiaris. The gist of the method: as §2
Test [29] in a line: It is the ratio, measured as saluretic activity in the dog as concentration of Na+ in urinary excretion (dose 1.56 mg/Kg, perorally) to that of K. It is filed as functional, Urine. In outline:
as §1

The nature of test [30]: It is the ratio, measured as saluretic activity in the dog as concentration of Cl- in urinary excretion (dose 0.4 mg/Kg, perorally) to that of (Na++K+). Format: functional, Urine. The gist of the method: as §1
Test [31] can be described thus: It is the ratio, measured as saluretic activity in the dog as concentration of Na+ in urinary excretion (dose 12.5 mg/kg, p.o.) to that of K. Particulars: route oral. Format: functional, Urine. The gist of the method: as §1
Test [32] deals with Canis familiaris. The experiment in a line: sodium excretion collected at 1-24 h time after oral administration in dog (four animals per dose) at dose 6.25 mg/kg. Format: functional, Canis lupus familiaris. In outline: as §2
Test [33] has as its system Canis familiaris. Kind of test: Urinary excretion collected at 1-6 hr time after oral administration in dog (four animals per dose) at dose 1.56 mg/kg. It is filed as functional, Canis lupus familiaris, Urine. In outline: as §2
In test [34] the test system is Canis familiaris. Kind of test: sodium excretion collected at 1-24 hr time after oral administration in dog (four animals per dose) at dose 1.56 mg/kg. It is filed as functional, Canis lupus familiaris. The gist of the method:
as §2

SMILES strings stand for the structures.

Turning to `CN(c1ccccc1)c1cc(NCc2ccco2)c(S(=O)(=O)[O-])cc1S(N)(=O)=O.[Na+]`, the values for the Ratio in test [1], in [10] and in [14] were 4.9, 1 and 1, respectively. Moreover, the Na+ excretion in [2] came to 4.39 mequiv kg-1; in test [3], 6.48 mequiv kg-1; in [7], 1.51 mequiv kg-1; in test [15], 5.81 mequiv kg-1. In addition, the Urinary excretion in [4] turned out to be 10.1 mL/kg; in test [6], 95.7 mL/kg; in test [8] it was 40.8 mL/kg; in test [13], 61.2 mL/kg. This compound showed a Saldiuretic activity in test [5] of 0.75 mequiv kg-1 6hr-1. Moreover, the Saluretic activity in test [9] came out at 5.26 m equiv 6hr-1 kg-1; in [11] it was 0.2 m equiv 6hr-1 kg-1; in [16], 0.45 m equiv 6hr-1 kg-1. The Diuretic activity in [12] amounted to 33.3 ml kg-1 6hr-1.

In the case of `NS(=O)(=O)c1cc(S(=O)(=O)[O-])c(NCc2ccco2)cc1Oc1ccccc1.[Na+]`, the Urinary excretion in [17] came out at 50.9 mL/kg; in test [20] it was 9.3 mL/kg; in test [21], 12.3 mL/kg; in test [22] it was 111.1 mL/kg; in test [25], 75.4 mL/kg; in test [33] it was 61.1 mL/kg. For the same compound, the GFR in test [18] turned out to be 6.89 mL/min/kg. Further, the Na+ excretion in [19] came out at 0.48 mequiv kg-1; in [26], 1.98 mequiv kg-1; in [28], 6.52 mequiv kg-1; in test [32], 8.55 mequiv kg-1; in test [34] it was 5.4 mequiv kg-1. Further, the Ratio is given as 0.95 in test [23]; 0.95 in [24]; 4.9 in test [29]; 1.1 in [30]; 5.5 in test [31]. This compound came in with a Saluretic activity in test [27] of 0.18 m equiv 5hr-1 kg-1.

(Values after ChEMBL document CHEMBL1122273, “5-sulfamoylorthanilic acids, a sulfonamide series with salidiuretic activity” (J Med Chem, 1983).)
